Fewer inactive variants are shown than the library holds.
B1: tRNA (parent)
chain: GUUCCGUUGGCGUAAUGGUAACGCGUCUCCCUCCUAAGGAGAAGACUGCGGGUUCGAGUCCCGUACGGAACG

Variants of: B1
Test: yeast fitness relative to wild type (ratio to wild type); higher = fitter; tRNA-Arg(CCU), competitive growth, 37 C, YPD
Outline: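 Gene amplicons from the start population and from each of six end populations were read by 100-nucleotide paired-end sequencing. Those end populations came from pooled Saccharomyces cerevisiae strains carrying tRNA-Arg(CCU) gene variants at the native locus, competed in YPD at 37°C for 24 hours. Fitness relative to wild type was worked out from changes in genotype frequencies. Genotypes needed ≥ 100 starting reads, and estimates < 0.5 were set to 0.5.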
For GUUCCGUUGGCGUAAUGGUAACGUGUCUCCCUCCUAAGGAGAAGACUACGGGUUCGAGUCCCCUACGGAACG, the yeast fitness was 0.768.
With GUUCCGUUGGCGUAAUGGUAACGUGUCUCCCUCCUAAGGAGAAGACUGCGAGUUCGAAUCCCGUACAGAACG the yeast fitness was ≤ 0.5.
For GUUCCGUUGGCGUAAUGGUAACGUGUCUCCCUCCUAAGGAGAAGACUGCCGGUUCGAGUCCCGUACGGAACG, the yeast fitness was 0.774.
With GUUCCGUUGGCGUAAUGGUAACGUGUCUCCCUCCUAAGGAGAAGACUGCGGGUUCGAGUCCCGUACGCAUCG the yeast fitness was ≤ 0.5.
GUUCCGUUGGCGUAAUGGUAACGUGUCUCCCUCCUAAGGAGAAGACUGCGCGUUCGAGUCCCGUACGGAACG gave a yeast fitness of 0.624.
With GUUCCGUUGGCGUAAUGGUAACGUGUCUCCCUCCUAAGGAGAAGACUGCAGGUUCGAGUCCCGUUCGGAACG the yeast fitness was 0.569.
GUUCCGUUGGCGUAAUGGUAACGUGUCUCCCUCCUAAGGAGAAGACUCCGGGUUUGAGUCCCGUACGGAACG gave a yeast fitness of 0.614.
For GUUCCGUUGGCGUAAUGGUAACGUGUCUCCCUCCUAAGGAGAAGACUGCGAGUUCGAGUCCCGUACAGAACG, the yeast fitness was 0.556.
GUUCCGUUGGCGUAAUGGUAACGUGUCUCCCUCCUAAGGAGAAGACUGCGGGUUCGAGUCCCGUAAGGAACG gave a yeast fitness of 0.618.
GUUCCGUUGGCGUAAUGGUAACGUGUCUCCCUCCUAAGGAGAAGACUGCGGGUUCGAGUCCCGUACGAAUCG gave a yeast fitness of 0.647.
Work on GUUCCGUUGGCGUAAUGGUAACGUGUCUCCCUCCUAAGGAGAAGACUGCGGGUUCGAGUCCCGUACGAACCG yielded a yeast fitness of 0.656.
For GUUCCGUUGGCGUAAUGGUAACGUGUCUCCCUCCUAAGGAGAAGACUGCGGGUUCAAGUCCCGUACGGAACG, the yeast fitness was 0.998.
For GUUCCGUUGGCGUAAUGGUAACGUGACGCCCUCCUAAGGAGAAGACUACGGGUUCGUGUCCCGUACGGAACG, the yeast fitness was ≤ 0.5.
GUUCCGUUGGCGUAAUGGUAACGUGUCUCCCUCCUAAGGAGAAAACUGCGGGUUCGAGUCCCGUAAGGAACG showed a yeast fitness of 0.563.
Work on GUUCCGUUGGCGUAAUGGUAACGUGUCUCCCUCCUAAGGAGAAGACUACGGGUUCGAGUCCCGUACGGAACG yielded a yeast fitness of 0.915.
GUUCCGUUGGCGUAAUGGUAACGUGUCUCCCUCCUAAGGAGAAGACUCCGGGUUCGAGUCCCGUACGGAACG showed a yeast fitness of 0.955.
For GUUCCGUUGGCGUAAUGGUAACGUGUCUCCCUCCUAAGGAGAAGACUGCGCGCUCGAGUCCCGUACGGAACG, the yeast fitness was ≤ 0.5.
GUUCCGUUGGCGUAAUGGUAACGUGUCUCCCUCCUAAGGAGAAGACUGCAGGUUCGAGUCCCGUACGGACCG gave a yeast fitness of 0.658.
Work on GUUCCGUUGGCGUAAUGGUAACGUGUCUCCCUCCUAAGAAGAAGACUGCGGGUUCGCGUCCCGUACGGAACG yielded a yeast fitness of 0.727.
GUUCCGUUGGCGUAAUGGUAACGUGUCUCCCUCCUAAGGAGAAGACUGCGGGUUCGAGUCCCGUACGUAACG gave a yeast fitness of 0.892.
Work on GUUCCGUUGGCGUAAUGGUAACGUGUCUCCCUCCUAAGGAGAAGACUGCGGGUUCGAGUCCCGUACGCAACG yielded a yeast fitness of 0.823.
With GUUCCGUUGGCGUAAUGGUAACGUCUCUCGCUCCUAAGGAGAAGACUGCCGGUUCAAGUCCCGUAUGGAACG the yeast fitness was ≤ 0.5.
Variant GUUCCGUUGGCGUAAUGGUAACGUGUCUCCCUCCUAAGGAGAAGACUGCGGGUUCGACUCCCGUACGGAACG has a yeast fitness of 0.89.
In the case of GUUCCGUUGGCGUAAUGGUAACGUGUCUCCCUCCUAAGGAGAAGACUGCGGGUUCGAGUCCCGUACCGAACG, the yeast fitness is reported as 0.698.
Work on GUUCCGUUGGCGUAAUGGUAACGUGUCUCCCUCCUAAGGAGAAGACUGCGGGUUCGAGUCCCGUACUGAACG yielded a yeast fitness of 0.869.
With GUUCCGUUGGCGUAAUGGUAACGUGUCUCCCUCCUAAGGAAAAGACUGCGGGUUCGAGUCCCGUACGAAACG the yeast fitness was ≤ 0.5.
Work on GUUCCGUUGGCGUAAUGGUAACGUGUCUCCCUCCUAAGGACCAGACUGCGGGUUCGAGUCCCGUACGGAACG yielded a yeast fitness of 0.553.
In the case of GUUCCGUUGGCGUAAUGGUAACGUGUCUCCCUCCUAAGGAGAAGACUGCGCGUUCGAGUCCCGUACGAAACG, the yeast fitness is reported as ≤ 0.5.
Variant GUUCCGUUGGCGUAAUGGUAACGUGUCUCCCUCCUAAGGAGAAAACUGAGGGUUCGAGACCCGUACGGAACG has a yeast fitness of 0.528.
In the case of GUUCCGUUGGCGUAAUGGUAACGUCUCUCCAUGCUAAGGAGAAGACUGCGGGUUCGAGUCCCGUUCGGAACG, the yeast fitness is reported as 0.584.
Work on GUUCCGUUGGCGUAAUGGUAACGUGUCUCCCUCCUAAGGAGAAAACUGCGGGUUCGAGUCCCGUACGGAACG yielded a yeast fitness of 0.912.
Variant GUUCCGUUGGCGUAAUGGUAACGUAUCUCUCUCCUAAGGAGAAGAAUGCGGGUUCGAGUCCCGUACGGAACG has a yeast fitness of 0.829.
For GUUCCGUUGGCGUAAUGGUAACGUGUCUCCCUCCUAAAGAGAAGACUGCGACUUCGAGUCCCGUACGGAACG, the yeast fitness was 0.634.
GUUCCGUUGGCGUAAUGGUAACGUGACGCCCUCCUAAGGAGAAGACUGCGGGUUCGAGUCCCGUACGGAACG gave a yeast fitness of 0.506.
GUUCCGUUGGCGUAAUGGUAACGUCUCUCCCUCCUAAGGAGAAGAAUGCGGGUUCGAGUCCCGUACGGAACG gave a yeast fitness of 1.02.
Work on GUUCCGUUGGCGUAAUGGUAACGUGUCUCCCUCCUAAGGAGAAGACUGCGGCUUCGAGUCCCGUACGGAACG yielded a yeast fitness of 0.702.
With GUUCCGUUGGCGUAAUGGUAACGUGUCUCCCUCCUAACGGGAAGACUGCGGGUUCGAGUCCCGUACGGAACG the yeast fitness was ≤ 0.5.
GUUCCGUUGGCGUAAUGGUAACGUAUCUCUCUCCUAAGGAGAAGAAUGCGGGUUCGAGUCCCGUUCGGAACG showed a yeast fitness of 0.562.
